From paper PMC4818746 (Annals of Clinical and Translational Neurology, 2016)
pIC50: −log10 of the molar value.

Tests used:
LRRK2-G2019S [1] = biological target: T1, LRRK2-G2019S (Homo sapiens, UniProt Q5S007, G2019S); test: Filter-binding kinase assay, G2019S activity on LRRKtide; type: biochemical
Procedure, shortened: (§1)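 Recombinant LRRK2 G2019S (0.8 μg) with 5 μg synthetic peptide substrate, 10 μCi [γ32P]ATP and 1X kinase buffer in 40 μL, incubated at 30°C for 20 min. 10 μL of reaction spotted onto P81 phosphocellulose disks, washed twice in 75 mmol/L phosphoric acid, then counted by liquid scintillation. Reported as mean CPM ± SEM (n = 4) of phosphorylated peptide.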

LRRK2-G2019S [2] = biological target: T1, LRRK2-G2019S; test: Filter-binding kinase assay, G2019S activity on PEPrx3; type: biochemical
Procedure, shortened: as §1

LRRK2-G2019S [3] = biological target: T1, LRRK2-G2019S; test: Radiometric kinase assay, LRRK2-G2019S activity on MBP; type: biochemical; details: for reduction of p-MBP: G2019S on MBP, 2 μmol/L antioxidant, relative to vehicle control; for inhibition of p-MBP (in words): screen of 84 antioxidants, 2 μmol/L
LRRK2-WT = LRRK2-WT (Homo sapiens, UniProt Q5S007); test: Radiometric kinase assay, LRRK2-WT activity on MBP; type: biochemical; details: IC50 against LRRK2-WT, MBP substrate
[4] = test system: ddc‐GAL4‐hLRRK2 G2019S flies; test: Oxidative state assays; type: in vivo, Drosophila; details: 10 μmol/L in food, relative fluorescence, control 31,756 ± 4142
[5] = test system: LRRK2 G2019S‐expressing transgenic flies; test: Number of TH+ DA neurons in G2019S fly brains; type: in vivo, Drosophila; details: 10 μmol/L in diet; for increase in number of neurons in PPM3: 60 days posteclosion
Procedure, shortened: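 G2019S transgenic flies (ddc-GAL4 driver) fed cornmeal food containing test compound at 10 μmol/L (DMSO) or plain food, at 25°C. Whole-mount adult brains dissected 60 days after eclosion and immunostained with rabbit anti-TH (1:200). DA neurons scored per cluster, including PPM3, by confocal microscopy. Given as mean count per cluster (n = 4; cohort of 20).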

[6] = test system: LRRK2 G2019S‐expressing transgenic flies; test: Climbing assay; type: in vivo, Drosophila; details: 10 μmol/L in diet
[7] = cited from earlier work
dopaminergic neurons = details: mouse; cited from earlier work
[8] = test system: LRRK2 G2019S‐expressing transgenic flies; test: Lifespan / survival of G2019S flies; type: in vivo, Drosophila; details: nonsignificant
Procedure, shortened: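 ddc-GAL4-hLRRK2 G2019S flies raised at 25°C on cornmeal food, replaced every 2 days, either plain or with test compound in DMSO added at 10 μmol/L. Read-out is the percentage of surviving flies; n = 4 cohorts of 60.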

T1 sequence (Q5S007 whole entry G2019S): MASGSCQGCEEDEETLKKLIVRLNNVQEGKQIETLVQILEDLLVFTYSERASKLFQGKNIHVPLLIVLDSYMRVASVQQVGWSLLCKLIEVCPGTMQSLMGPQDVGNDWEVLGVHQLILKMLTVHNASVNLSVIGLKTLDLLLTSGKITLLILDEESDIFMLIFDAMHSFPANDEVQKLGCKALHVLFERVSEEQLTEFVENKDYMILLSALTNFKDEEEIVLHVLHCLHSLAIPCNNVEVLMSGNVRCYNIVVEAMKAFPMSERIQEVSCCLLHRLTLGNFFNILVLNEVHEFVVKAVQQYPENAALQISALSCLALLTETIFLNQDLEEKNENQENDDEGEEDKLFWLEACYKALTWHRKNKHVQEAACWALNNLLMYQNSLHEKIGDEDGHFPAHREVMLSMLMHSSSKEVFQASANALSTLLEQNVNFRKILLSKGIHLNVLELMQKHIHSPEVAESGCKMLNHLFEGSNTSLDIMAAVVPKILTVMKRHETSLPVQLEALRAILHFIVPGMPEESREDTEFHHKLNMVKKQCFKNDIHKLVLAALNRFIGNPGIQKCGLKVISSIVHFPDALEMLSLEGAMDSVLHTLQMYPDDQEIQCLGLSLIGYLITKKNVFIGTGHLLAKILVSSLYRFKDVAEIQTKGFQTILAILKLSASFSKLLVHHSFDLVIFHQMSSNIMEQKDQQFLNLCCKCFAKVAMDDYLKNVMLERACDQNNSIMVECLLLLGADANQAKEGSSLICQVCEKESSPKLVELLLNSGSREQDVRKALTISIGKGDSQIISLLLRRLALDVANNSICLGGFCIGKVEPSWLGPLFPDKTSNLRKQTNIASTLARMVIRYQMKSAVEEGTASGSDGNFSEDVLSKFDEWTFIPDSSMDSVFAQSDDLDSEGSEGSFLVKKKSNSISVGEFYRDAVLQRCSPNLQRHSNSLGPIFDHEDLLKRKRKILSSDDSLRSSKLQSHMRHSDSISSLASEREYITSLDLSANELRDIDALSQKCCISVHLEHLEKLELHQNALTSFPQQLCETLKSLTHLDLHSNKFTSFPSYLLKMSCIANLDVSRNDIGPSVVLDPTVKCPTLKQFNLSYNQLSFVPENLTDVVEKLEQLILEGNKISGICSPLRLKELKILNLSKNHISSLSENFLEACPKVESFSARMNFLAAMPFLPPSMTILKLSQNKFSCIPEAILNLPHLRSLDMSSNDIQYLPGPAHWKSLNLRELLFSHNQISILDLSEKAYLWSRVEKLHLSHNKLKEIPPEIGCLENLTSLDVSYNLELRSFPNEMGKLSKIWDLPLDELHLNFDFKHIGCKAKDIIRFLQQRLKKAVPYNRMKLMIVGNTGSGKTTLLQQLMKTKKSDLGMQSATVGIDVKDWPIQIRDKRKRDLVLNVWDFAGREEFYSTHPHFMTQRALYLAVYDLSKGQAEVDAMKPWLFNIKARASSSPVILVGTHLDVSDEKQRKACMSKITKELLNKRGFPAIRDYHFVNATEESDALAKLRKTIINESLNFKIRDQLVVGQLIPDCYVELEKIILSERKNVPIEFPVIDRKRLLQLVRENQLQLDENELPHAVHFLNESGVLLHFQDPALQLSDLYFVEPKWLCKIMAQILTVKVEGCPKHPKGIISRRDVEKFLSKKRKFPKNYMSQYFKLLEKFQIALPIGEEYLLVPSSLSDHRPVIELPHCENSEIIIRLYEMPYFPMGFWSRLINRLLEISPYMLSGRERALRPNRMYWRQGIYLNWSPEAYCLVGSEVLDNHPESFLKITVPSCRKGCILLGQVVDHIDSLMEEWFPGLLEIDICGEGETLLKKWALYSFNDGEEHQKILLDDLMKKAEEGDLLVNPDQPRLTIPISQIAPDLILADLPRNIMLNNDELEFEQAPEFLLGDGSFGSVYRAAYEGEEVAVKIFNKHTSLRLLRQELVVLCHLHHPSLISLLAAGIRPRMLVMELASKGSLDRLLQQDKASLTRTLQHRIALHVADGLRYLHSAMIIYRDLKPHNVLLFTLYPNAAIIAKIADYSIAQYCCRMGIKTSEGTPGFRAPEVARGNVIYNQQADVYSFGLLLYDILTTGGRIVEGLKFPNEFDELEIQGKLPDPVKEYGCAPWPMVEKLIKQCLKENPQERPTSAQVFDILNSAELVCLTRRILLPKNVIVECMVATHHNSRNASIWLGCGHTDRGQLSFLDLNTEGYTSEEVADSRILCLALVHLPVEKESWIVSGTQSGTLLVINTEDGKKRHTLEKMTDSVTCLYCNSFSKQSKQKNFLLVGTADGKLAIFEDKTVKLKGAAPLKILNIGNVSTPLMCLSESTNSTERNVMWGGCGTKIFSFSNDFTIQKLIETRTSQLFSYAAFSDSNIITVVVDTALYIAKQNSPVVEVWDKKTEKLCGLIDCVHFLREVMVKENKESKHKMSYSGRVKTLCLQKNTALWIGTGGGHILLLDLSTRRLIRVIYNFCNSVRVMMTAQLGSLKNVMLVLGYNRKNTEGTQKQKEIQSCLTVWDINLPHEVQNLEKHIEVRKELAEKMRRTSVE
LRRK2-WT, sequence (Q5S007 whole entry, the tested form may be a part): as the sequence (Q5S007 whole entry G2019S) above, with S2019G counted along it

SMILES: O=C(/C=C/c1ccc(O)c(O)c1)O[C@H](Cc1ccc(O)c(O)c1)C(=O)O [Rosmarinic acid]
- kinase activity toward LRRKtide (in words) (LRRK2-G2019S [1]): most significantly reduced
- kinase activity toward PEPrx3 (in words) (LRRK2-G2019S [2]): most significantly reduced

SMILES: CCCCCCCCOC(=O)/C=C/c1ccc(O)c(O)c1 [n-Octyl caffeate]
- reduction of p-MBP (LRRK2-G2019S [3]): ~ 90%

SMILES: Cc1cc2c(C(C)C)c(O)c(O)c(C=O)c2c(O)c1-c1c(C)cc2c(C(C)C)c(O)c(O)c(C=O)c2c1O [Gossypol]
- kinase activity toward LRRKtide (in words) (LRRK2-G2019S [1]): most significantly reduced
- kinase activity toward PEPrx3 (in words) (LRRK2-G2019S [2]): most significantly reduced

SMILES: COc1cc(/C=C/C(=O)CC(=O)/C=C/c2ccc(O)c(OC)c2)ccc1O [Curcumin]
- reduction of p-MBP (LRRK2-G2019S [3]): ~ 90%

SMILES: CC1=CC(=O)C(C(C)C)=CC1=O [Thymoquinone]
- pIC50 (LRRK2-G2019S [3]; IC50 against LRRK2-G2019S, MBP substrate): 6.90
- pIC50 (LRRK2-WT): 6.17
- kinase activity toward LRRKtide (in words) (LRRK2-G2019S [1]): most significantly reduced
- kinase activity toward PEPrx3 (in words) (LRRK2-G2019S [2]): most significantly reduced
- level of H2O2 in brain lysates [4]: 18,445 ± 1229
- increase in number of neurons in PPM3 [5]: up to 55%
- increase in climbing scores [6]: ≤ 17%
- crossing of the blood–brain barrier [7]: readily cross the blood–brain barrier
- protection of dopaminergic neurons against MPP+ (dopaminergic neurons): protect dopaminergic neurons against MPP+

SMILES: CC1=C(/C=C/C(C)=C/C=C/C(C)=C/C=C/C=C(C)/C=C/C=C(C)/C=C/C2=C(C)CCCC2(C)C)C(C)(C)CCC1 [β-carotene]
- inhibition of p-MBP (in words) (LRRK2-G2019S [3]): Weak or noninhibitory

SMILES: CC(C)(Sc1cc(C(C)(C)C)c(O)c(C(C)(C)C)c1)Sc1cc(C(C)(C)C)c(O)c(C(C)(C)C)c1 [Probucol]
- inhibition of p-MBP (in words) (LRRK2-G2019S [3]): Weak or noninhibitory
- viability of TH+ neurons (in words) [5]: did not improve
- decrease in lifespan [8]: 11%

SMILES: Cc1c(O)cc2c(c1C)O[C@](C)(CCC[C@H](C)CCC[C@H](C)CCCC(C)C)CC2 [γ‐Tocopherol]
- reduction of p-MBP (LRRK2-G2019S [3]): ~ 90%

SMILES: O=c1ccc2cc(O)c(O)cc2o1 [Esculetin]
- kinase activity toward LRRKtide (in words) (LRRK2-G2019S [1]): most significantly reduced
- kinase activity toward PEPrx3 (in words) (LRRK2-G2019S [2]): most significantly reduced
- level of H2O2 in brain lysates [4]: 20,220 ± 1909
- increase in number of neurons in PPM3 [5]: up to 55%
- crossing of the blood–brain barrier [7]: readily cross the blood–brain barrier
- protection of dopaminergic neurons against MPP+ (dopaminergic neurons): protect dopaminergic neurons against MPP+

SMILES: CN[C@@H]1C[C@H]2O[C@@](C)([C@@H]1OC)n1c3ccccc3c3c4c(c5c6ccccc6n2c5c31)C(=O)NC4 [Staurosporine]
- LRRK2 kinase activity (in words) (LRRK2-G2019S [3]; 10^−3 and 10^−1 μmol/L staurosporine, Fig. 1C): reduced kinase activity

SMILES: Oc1cc(O)cc(/C=C/c2ccc(O)c(O)c2)c1 [Piceatannol]
- kinase activity toward LRRKtide (in words) (LRRK2-G2019S [1]): most significantly reduced
- kinase activity toward PEPrx3 (in words) (LRRK2-G2019S [2]): most significantly reduced
- level of H2O2 in brain lysates [4]: 20,061 ± 2910
- increase in number of neurons in PPM3 [5]: up to 55%
- increase in climbing scores [6]: up to 22%

SMILES: N[C@@H](CCC(=O)N[C@@H](CS)C(=O)NCC(=O)O)C(=O)O [Glutathione]
- inhibition of p-MBP (in words) (LRRK2-G2019S [3]): Weak or noninhibitory

SMILES: O=c1cc(-c2ccccc2)oc2cc(O)c(O)c(O)c12 [Baicalein]
- kinase activity toward LRRKtide (in words) (LRRK2-G2019S [1]): most significantly reduced
- kinase activity toward PEPrx3 (in words) (LRRK2-G2019S [2]): most significantly reduced
